Experimental data reported in ChEMBL document CHEMBL4359879, “Synthesis and evaluation of 2-carboxy indole derivatives as potent and selective anti-leukemic agents” (Eur J Med Chem, 2019).
The source made the active and inactive calls. No cut-off for these calls is given here.

Columns and labels:
Format in all cases: functional, cell-based
CCRF-CEM = experiment: Antiproliferative activity against human CEM cells incubated for 48 hrs by MTT assay
Method in brief: (§1)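 Cells grown in RPMI-1640 with 10% FBS, penicillin/streptomycin, 37 °C, 5% CO2. After 48 h of exposure to a dilution series, MTT was added (0.5 mg/ml final) for 4 h. Formazan was dissolved overnight in acidic SDS (10% SDS, 0.01 mol/L HCl) and absorbance read at 570 and 620 nm. Survival was expressed relative to controls, and EC50 was fitted from dose-response curves.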

RS4-11 = experiment: Antiproliferative activity against human RS4:11 cells incubated for 48 hrs by MTT assay; details: RS4-11, 48 h; method in brief: as §1
HL-60 [1] = experiment: Induction of differentiation in human HL60 cells assessed as increase in CD14 positive cells at 100 nM incubated for 48 hrs by 7-AAD staining-based flow cytometric analysis
Method in brief: (§2)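 Vitamin D3 at 100 nM and ATRA at 2 μM served as positive controls. Stained with APC anti-CD11b and PE anti-CD14 for 30 min at 4 °C, then 7-AAD.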

HL-60 [2] = experiment: Induction of differentiation in human HL60 cells assessed as increase in CD11b positive cells at 2 uM incubated for 48 hrs by 7-AAD staining-based flow cytometric analysis; method in brief: as §2

Structure (SMILES) | EC50 (CCRF-CEM) | EC50 (RS4-11) | Activity (HL-60 [1]) | Activity (HL-60 [2])
COC(=O)c1c(-c2ccc(C(F)(F)F)cc2)c2ccc(OC)cc2n1C | > 100 µM | > 100 µM | – | –
COC(=O)c1[nH]c2cc(OC)ccc2c1C(C)C | > 100 µM | 81.5 µM | – | –
COC(=O)c1[nH]c2cc(OC)ccc2c1C | > 100 µM | > 100 µM | – | –
COC(=O)c1[nH]c2cc(C(F)(F)F)ccc2c1-c1ccc(C(F)(F)F)cc1 | > 100 µM | > 100 µM | – | –
CCOC(=O)c1[nH]c2cc(OC)ccc2c1-c1ccc(C(F)(F)F)cc1 | > 100 µM | > 100 µM | – | –
COC(=O)c1[nH]c2ccccc2c1-c1ccc(F)cc1 | > 100 µM | > 100 µM | – | –
COC(=O)c1[nH]c2cc(OC)ccc2c1C1CCCCC1 | 80.2 µM | > 100 µM | – | –
COC(=O)c1c(-c2ccc(C(F)(F)F)cc2)c2ccc(OC)cc2n1Cc1ccccc1 | > 100 µM | > 100 µM | – | –
C=C1/C(=C\C=C2/CCC[C@]3(C)[C@@H]([C@H](C)CCCC(C)(C)O)CC[C@@H]23)C[C@@H](O)C[C@@H]1O | – | – | Active | –
COc1ccc2c(-c3ccc(C(F)(F)F)cc3)c(C(=O)OC(C)(C)C)[nH]c2c1 | > 100 µM | > 100 µM | – | –
CC1=C(/C=C/C(C)=C/C=C/C(C)=C/C(=O)O)C(C)(C)CCC1 | – | – | – | Active
COC(=O)Cc1c(C(=O)OC)[nH]c2cc(OC)ccc12 | > 100 µM | > 100 µM | – | –
COC(=O)c1[nH]c2cc(C(F)(F)F)ccc2c1-c1ccccc1 | > 100 µM | > 100 µM | – | –
COC(=O)c1[nH]c2cc(C(F)(F)F)ccc2c1-c1ccc(OC)cc1 | > 100 µM | > 100 µM | – | –
COC(=O)c1[nH]c2ccccc2c1-c1ccc(C(F)(F)F)cc1 | > 100 µM | > 100 µM | – | –
COC(=O)c1[nH]c2ccc(OC)cc2c1-c1ccc(C(F)(F)F)cc1 | > 100 µM | > 100 µM | – | –
CCc1c(C(=O)OC)[nH]c2cc(OC)ccc12 | > 100 µM | > 100 µM | – | –
COC(=O)c1[nH]c2ccccc2c1-c1ccc(OC)cc1 | > 100 µM | > 100 µM | – | –
COC(=O)c1[nH]c2cc(OC)ccc2c1C(=O)OC | > 100 µM | > 100 µM | – | –

More lines, in order of falling EC50 (CCRF-CEM), values ahead:

EC50 (CCRF-CEM) | EC50 (RS4-11) | Structure (SMILES) | Activity (HL-60 [1]) | Activity (HL-60 [2])
52 µM | 43.1 µM | COc1ccc2c(-c3ccc(C(F)(F)F)cc3)c(C(=O)N[C@@H](Cc3ccccc3)C(=O)O)[nH]c2c1 | – | –
35.8 µM | 95.2 µM | COC(=O)c1[nH]c2ccccc2c1-c1ccccc1 | – | –
29.7 µM | 47.6 µM | COc1ccc2c(-c3ccc(C(F)(F)F)cc3)c(C(=O)N3CCOCC3)[nH]c2c1 | – | –
19.8 µM | 24.4 µM | COc1ccc2c(-c3ccc(C(F)(F)F)cc3)c(C(=O)O)[nH]c2c1 | – | –
16.6 µM | 37.8 µM | COC(=O)c1[nH]c2cc(OC)ccc2c1CC(C)C | – | –
10 µM | 85.6 µM | COC(=O)c1[nH]c2cc(OC)ccc2c1-c1ccc(F)cc1 | – | –
9.9 µM | 10.3 µM | COC(=O)c1[nH]c2cc(O)ccc2c1-c1ccc(C(F)(F)F)cc1 | – | –
8.7 µM | 61.6 µM | COC(=O)c1[nH]c2cc(OC)ccc2c1Cc1ccccc1 | – | –
1.9 µM | 10.5 µM | COC(=O)c1[nH]c2cc(OC)ccc2c1-c1ccccc1OC | – | –
0.58 µM | 3.8 µM | COC(=O)c1[nH]c2cc(OC)ccc2c1-c1ccc(Cl)c(Cl)c1 | – | –
0.39 µM | 0.3 µM | COC(=O)c1c(-c2ccc(C(F)(F)F)cc2)c2ccc(OC)cc2n1O | – | –
0.33 µM | 0.2 µM | COC(=O)c1[nH]c2cc(OC)ccc2c1-c1ccc(Br)cc1 | – | –
